# Reference: paper PMC3974318 (Memórias do Instituto Oswaldo Cruz, 2013)
# Entries after “also recorded” stand apart in the source; their conditions may differ.
# Assays:
# [1] = test system: axenic amastigotes of Leishmania amazonensis; assay: Cell viability by propidium iodide staining, flow cytometry; assay type: cell-based
# [2] = test system: axenic amastigote forms of L. amazonensis; assay: Mitochondrial membrane potential by rhodamine 123, flow cytometry; assay type: cell-based, Leishmania amazonensis; settings: 3 h, 32 °C, untreated cells 93.7%
# [3] = test system: T. cruzi epimastigotes; settings: extracellular replicative form; ref Izumi et al. (2012); cited from earlier work
# [4] = test system: promastigote forms of Leishmania amazonensis; assay: Ultrastructural analysis by SEM and TEM; assay type: cell-based; settings: 2.5 µg/mL, 72 h
# [5] = test system: Erythrocytes; assay: Cytotoxic activity: haemolysis of erythrocytes; assay type: cell-based, Human; settings: for toxicity to mammalian erythrocytes (lysis), in words: 3 h, 37 °C
# Summary of the method: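 Blood from healthy human donors was defibrinated and washed in glycosylated saline. A 3% erythrocyte suspension in glycosylated saline was incubated with a range of test compound concentrations for 3 h at 37 °C. Supernatant absorbance at 550 nm was compared with 1% Triton X-100-treated wells to give percent haemolysis.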
# [6] = test system: intracellular trypanosomes; settings: ref Izumi et al. 2012; cited from earlier work
# [7] = 100 µg/mL, 3 h, 32 °C, negative control 11.4%
SMILES,"PI-positive events, upper left quadrant gated percentage [1, 7] [%]",Rh123 upper right gated population percentage ([2]; 100 µg/mL) [%],"toxicity to mammalian erythrocytes (lysis), in words [5]",further results
"C=C1CC[C@@H]2[C@](C)(CCC[C@]2(C)C(=O)O)[C@H]1CC/C(C)=C/C(=O)O [Agathic acid, labd-8(20)-13-dien-15,19-dioic acid]",63.4,27.5,,
"C[C@@H]1[C@H](O)[C@@H](C)/C=C/C=C/C=C/C=C/C=C/C=C/C=C/[C@H](O[C@@H]2O[C@H](C)[C@@H](O)[C@H](N)[C@@H]2O)C[C@@H]2O[C@](O)(C[C@@H](O)C[C@@H](O)[C@H](O)CC[C@@H](O)C[C@@H](O)CC(=O)O[C@H]1C)C[C@H](O)[C@H]2C(=O)O [Amphotericin B, reference compound]",,,,"PI-positive events, upper left quadrant gated percentage ([1]; positive control, concentration not given): 75.9%"
"N#CC(C#N)=NNc1cccc(Cl)c1 [CCCP, carbonyl cyanide m-chlorophenylhydrazone, reference compound]",,,,Rh123 upper right gated population percentage ([2]; 200 µM): 53.1%
"C=C1CC[C@H]2C(C)(C)[C@@H](O)CC[C@]2(C)[C@H]1CC/C(C)=C/C(=O)O [Hydroxycopalic acid, 3β-hydroxylabda-8(20),13-dien-15-oic acid]",,,more toxic,ultrastructural changes in epimastigotes [3]: organelle disorganisation and membranous vacuole formation; ultrastructural changes (TEM) [4]: swollen mitochondria with the appearance of concentric membrane structures inside the organelle; inhibition of 50% against intracellular trypanosomes [6]: 0.6 µg/mL
"C=C1C[C@@]23CC[C@H]4[C@@](C)(CCC[C@@]4(C)C(=O)O)[C@@H]2CC[C@@H]1C3 [Kaurenoic acid, kaur-16-ene-18-oic acid]",60.8,24.4,more toxic,selectivity index (SI) ([5]; figures fit CC50/IC50 promastigote): 5
"C=C1CC[C@@H]2C(C)(C)CCC[C@@]2(C)[C@@H]1CC/C(C)=C/C(=O)OC [Methyl copalate, methyl labd-8(20),13-dien-15-oate]",,,,inhibition of 50% against intracellular trypanosomes [6]: 0.8 µg/mL
"C=C1CC[C@@H]2[C@](C)(CCC[C@@]2(C)C(=O)O)[C@H]1CC[C@H](C)CC(=O)O [Pinifolic acid, labd-8(20)-ene-15,18-dioic acid]",68.4,32.4,did not cause lysis except at the maximum concentration tested,"toxicity to mammalian erythrocytes (lysis), in words ([5]; listed as pinifolic acid): no toxicity was observed, except at the maximum concentration tested"
"C=C1CC[C@@H]2[C@](C)(CCC[C@@]2(C)C(=O)O)[C@H]1CCc1ccoc1 [Polyaltic acid, 15,16-epoxylabda-8(20),13(16),14-trien-19-oic acid]",,,"did not cause lysis except at the maximum concentration tested; also recorded: no toxicity was observed, except at the maximum concentration tested",
